According to ChEMBL document CHEMBL1821649, “Synthesis, characterization of some benzazoles bearing pyridine moiety: search for novel anticancer agents” (2011):

How the values were obtained:
Type in all cases: functional
TK-10 = test: Antitumor activity against human TK10 cells after 48 hrs by SRB assay; settings: TK-10, 48 h
Summary of the method: (§1)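 NCI-60 human cancer cell line panel run under the NCI Drug Evaluation Branch protocol. Compounds were first screened at a single dose. Those meeting preset inhibition thresholds were retested at five 10-fold dilutions. Output was percent growth of treated cells, given as % growth inhibition. GI50, TGI and LC50 values were derived from the five-dose data.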

HT-29 = test: Antitumor activity against human HT-29 cells after 48 hrs by SRB assay; settings: HT-29, 48 h
Summary of the method: (§2)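 NCI-60 human tumour cell panel run under the National Cancer Institute Drug Evaluation Branch protocol. Compounds passing a single-dose prescreen were retested on all lines at five 10-fold dilutions. Growth was expressed as percent growth of treated cells. Response parameters were GI50 (molar concentration giving 50% growth inhibition), TGI (total growth inhibition) and LC50 (median lethal concentration).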

NCI-H522 = test: Antitumor activity against human NCI-H522 cells after 48 hrs by SRB assay; settings: NCI-H522, 48 h; summary of the method: as §2
U-251 = test: Antitumor activity against human U251 cells after 48 hrs by SRB assay; settings: U-251, 48 h; summary of the method: as §1
HOP-92 = test: Antitumor activity against human HOP92 cells after 48 hrs by SRB assay; settings: HOP-92, 48 h; summary of the method: as §2
MDA-MB-231 = test: Antitumor activity against human MDA-MB-231 cells after 48 hrs by SRB assay; settings: MDA-MB-231, 48 h; summary of the method: as §2
NCI-H460 = test: Antitumor activity against human NCI-H460 cells after 48 hrs by SRB assay; settings: NCI-H460, 48 h; summary of the method: as §2
UACC-62 = test: Antitumor activity against human UACC62 cells after 48 hrs by SRB assay; settings: UACC-62, 48 h; summary of the method: as §1
K562 = test: Antitumor activity against human K562 cells after 48 hrs by SRB assay; settings: K562, 48 h; summary of the method: as §2
SK-OV-3 = test: Antitumor activity against human SKOV3 cells after 48 hrs by SRB assay; settings: SK-OV-3, 48 h; summary of the method: as §2
NCI-H23 = test: Antitumor activity against human NCI-H23 cells after 48 hrs by SRB assay; settings: NCI-H23, 48 h; summary of the method: as §2
UACC-257 = test: Antitumor activity against human UACC257 cells after 48 hrs by SRB assay; settings: UACC-257, 48 h; summary of the method: as §1
IGROV-1 = test: Antitumor activity against human IGROV1 cells after 48 hrs by SRB assay; settings: IGROV-1, 48 h; summary of the method: as §2
SW-620 = test: Antitumor activity against human SW620 cells after 48 hrs by SRB assay; settings: SW-620, 48 h; summary of the method: as §1
CCRF-CEM = test: Antitumor activity against human CCRF-CEM cells after 48 hrs by SRB assay; summary of the method: as §2
NCI-H322M = test: Antitumor activity against human NCI-H322M cells after 48 hrs by SRB assay; summary of the method: as §2
DU-145 = test: Antitumor activity against human DU145 cells after 48 hrs by SRB assay; settings: DU-145, 48 h; summary of the method: as §2
MCF7 = test: Antitumor activity against human MCF7 cells after 48 hrs by SRB assay; settings: MCF7, 48 h; summary of the method: as §2
Malme-3M = test: Antitumor activity against human MALME-3M cells after 48 hrs by SRB assay; summary of the method: as §2
SF-539 = test: Antitumor activity against human SF539 cells after 48 hrs by SRB assay; settings: SF-539, 48 h; summary of the method: as §2
OVCAR-4 = test: Antitumor activity against human OVCAR4 cells after 48 hrs by SRB assay; settings: OVCAR-4, 48 h; summary of the method: as §2
ACHN = test: Antitumor activity against human ACHN cells after 48 hrs by SRB assay; summary of the method: as §2
SF-295 = test: Antitumor activity against human SF295 cells after 48 hrs by SRB assay; settings: SF-295, 48 h; summary of the method: as §2
COLO 205 = test: Antitumor activity against human COLO205 cells after 48 hrs by SRB assay; settings: COLO 205, 48 h; summary of the method: as §2
T47D = test: Antitumor activity against human T47D cells after 48 hrs by SRB assay; summary of the method: as §1
OVCAR-3 = test: Antitumor activity against human OVCAR3 cells after 48 hrs by SRB assay; settings: OVCAR-3, 48 h; summary of the method: as §2
BT-549 = test: Antitumor activity against human BT549 cells after 48 hrs by SRB assay; settings: BT-549, 48 h; summary of the method: as §2
HCT-15 = test: Antitumor activity against human HCT15 cells after 48 hrs by SRB assay; settings: HCT-15, 48 h; summary of the method: as §2
NCI-H226 = test: Antitumor activity against human NCI-H226 cells after 48 hrs by SRB assay; settings: NCI-H226, 48 h; summary of the method: as §2
MDA-MB-435 = test: Antitumor activity against human MDA-MB-435 cells after 48 hrs by SRB assay; settings: MDA-MB-435, 48 h; summary of the method: as §2
[1] = Antitumor activity against human […] cells after 48 hrs by SRB assay; summary of the method: as §2
[2] = read-out: LC50 (the source's name)

COc1ccc(-c2c(C#N)cnc(N)c2-c2nc3cc(C)c(C)cc3[nH]2)cc1
GI50 (TK-10): 5.94 µM | TGI (TK-10): 26.4 µM | CC50 (TK-10; [2]): 99.6 µM | GI50 (HT-29): 4.79 µM | TGI (HT-29): > 100 µM | CC50 (HT-29; [2]): > 100 µM | LC50 (NCI-H522): > 100 µM | GI50 (U-251): 3.65 µM | TGI (U-251): 12.7 µM | CC50 (U-251; [2]): 53.9 µM | GI50 (HOP-92): 2650 nM | LC50 (HOP-92): > 100 µM | TGI (HOP-92): 16.3 µM | GI50 (MDA-MB-231): 8.28 µM | TGI (MDA-MB-231): > 100 µM | CC50 (MDA-MB-231; [2]): > 100 µM | GI50 (NCI-H460): 18.1 µM | LC50 (median lethal concentration) (NCI-H460): > 100 µM | TGI (NCI-H460): > 100 µM | GI50 (UACC-62): 72.2 µM | LC50 (UACC-62): > 100 µM | TGI (UACC-62): > 100 µM | GI50 (K562): 6.03 µM | LC50 (K562): > 100 µM | TGI (K562): > 100 µM | GI50 (SK-OV-3): 4.84 µM | LC50 (SK-OV-3): 59.6 µM | TGI (SK-OV-3): 18.4 µM | GI50 (NCI-H23): 5.37 µM | LC50 (NCI-H23): > 100 µM | TGI (NCI-H23): 33.3 µM | GI50 (UACC-257): 52 µM | LC50 (UACC-257): > 100 µM | TGI (UACC-257): > 100 µM | GI50 (IGROV-1): 16 µM | LC50 (IGROV-1): > 100 µM | TGI (IGROV-1): > 100 µM | GI50 (SW-620): 6.76 µM | TGI (SW-620): > 100 µM | CC50 (SW-620; [2]): > 100 µM | GI50 (CCRF-CEM): 25.6 µM | LC50 (CCRF-CEM): > 100 µM | TGI (CCRF-CEM): > 100 µM | GI50 (NCI-H322M): 15.5 µM | TGI (NCI-H322M): > 100 µM | CC50 (NCI-H322M; [2]): > 100 µM | GI50 (DU-145): 6.92 µM | TGI (DU-145): 23.8 µM | CC50 (DU-145; [2]): 61.8 µM | GI50 (MCF7): 6.34 µM | TGI (MCF7): > 100 µM | CC50 (MCF7; [2]): > 100 µM | GI50 (Malme-3M): 6 µM | LC50 (Malme-3M): > 100 µM | TGI (Malme-3M): 48.3 µM | GI50 (SF-539): 11.5 µM | TGI (SF-539): 41.9 µM | CC50 (SF-539; [2]): > 100 µM | GI50 (OVCAR-4): 22.5 µM | TGI (OVCAR-4): > 100 µM | CC50 (OVCAR-4; [2]): > 100 µM | GI50 (ACHN): 3.98 µM | TGI (ACHN): > 100 µM | CC50 (ACHN; [2]): > 100 µM | GI50 (SF-295): 6.41 µM | TGI (SF-295): 23.4 µM | CC50 (SF-295; [2]): 68.2 µM | GI50 (COLO 205): 7.78 µM | LC50 (COLO 205): > 100 µM | TGI (COLO 205): 63.7 µM | GI50 (T47D): 15.4 µM | TGI (T47D): > 100 µM | CC50 (T47D; [2]): > 100 µM | GI50 (OVCAR-3): 14.8 µM | TGI (OVCAR-3): 30.4 µM | CC50 (OVCAR-3; [2]): 62.2 µM | GI50 (BT-549): 30.6 µM | TGI (BT-549): > 100 µM | CC50 (BT-549; [2]): > 100 µM | GI50 (HCT-15): 5.81 µM | TGI (HCT-15): > 100 µM | CC50 (HCT-15; [2]): > 100 µM | GI50 (NCI-H226): 16.4 µM | TGI (NCI-H226): > 100 µM | CC50 (NCI-H226; [2]): > 100 µM | GI50 (MDA-MB-435): 1950 nM | LC50 (median lethal concentration) (MDA-MB-435): 100 µM | TGI (MDA-MB-435): 5.39 µM | GI50 [1]: 9.8 µM | TGI [1]: 65.7 µM | CC50 [1, 2]: > 100 µM
